ChEMBL document CHEMBL1149080, “Synthesis and structure-activity relationships of 2-phenyl-1-[(pyridinyl- and piperidinylmethyl)amino]-3-(1H-1,2,4-triazol-1-yl)propan-2-ols as antifungal agents” (2009)
Converted amounts (≈) assume the structure as drawn.

How the values were obtained:
Aspergillus fumigatus = experiment: Antifungal activity against Aspergillus fumigatus AF98003; format: functional
Procedure, shortened: (§1)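 Growth inhibition of each strain in vitro, following an earlier method; endpoint is MIC80, the lowest concentration giving 80% growth inhibition, in ng mL-1. Values are means of triplicate determinations, with standard deviation given.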

Candida albicans = experiment: Antifungal activity against Candida albicans CA98001; format: functional; procedure, shortened: as §1

Structure (SMILES) | MIC80 (Aspergillus fumigatus) | MIC80 (Candida albicans)
CC(C)(C)OC(=O)N1CCC(CNCC(O)(Cn2cncn2)c2ccc(F)cc2F)CC1 (stereo unspecified) | > 30 µg/mL | 0.027 µg/mL (≈ 0.0598 µM)
OC(CNCc1ccccn1)(Cn1cncn1)c1ccc(F)cc1F (stereo unspecified) | > 30 µg/mL | 0.22 µg/mL (≈ 0.637 µM)
OC(CNCC1CCNCC1)(Cn1cncn1)c1ccc(F)cc1F (stereo unspecified) | > 30 µg/mL | 1.41 µg/mL (≈ 4.01 µM)
CCC(C)n1ncn(-c2ccc(N3CCN(c4ccc(OCC5COC(Cn6cncn6)(c6ccc(Cl)cc6Cl)O5)cc4)CC3)cc2)c1=O (stereo unspecified) [ITRACONAZOLE] | 0.42 µg/mL (≈ 0.595 µM) | 
CN(CC1CCN(C(=O)OC(C)(C)C)CC1)CC(O)(Cn1cncn1)c1ccc(Cl)cc1Cl (stereo unspecified) | > 30 µg/mL | 0.039 µg/mL (≈ 0.0782 µM)
OC(CNCc1cccnc1)(Cn1cncn1)c1ccc(F)cc1F (stereo unspecified) | > 30 µg/mL | 0.13 µg/mL (≈ 0.376 µM)
OC(CNCc1cccnc1)(Cn1cncn1)c1ccc(Cl)cc1Cl (stereo unspecified) | > 30 µg/mL | 0.037 µg/mL (≈ 0.0978 µM)
CN(CC1CCN(C(=O)OC(C)(C)C)CC1)CC(O)(Cn1cncn1)c1ccc(F)cc1F (stereo unspecified) | > 30 µg/mL | 0.153 µg/mL (≈ 0.329 µM)
OC(Cn1cncn1)(Cn1cncn1)c1ccc(F)cc1F [FLUCONAZOLE] |  | 0.19 µg/mL (≈ 0.62 µM)
CC(C)(C)OC(=O)N1CCC(CNCC(O)(Cn2cncn2)c2ccc(Cl)cc2Cl)CC1 (stereo unspecified) | > 30 µg/mL | 0.026 µg/mL (≈ 0.0537 µM)
OC(CNCc1ccccn1)(Cn1cncn1)c1ccc(Cl)cc1Cl (stereo unspecified) | > 30 µg/mL | 0.023 µg/mL (≈ 0.0608 µM)
OC(CNCc1ccncc1)(Cn1cncn1)c1ccc(F)cc1F (stereo unspecified) | > 30 µg/mL | 0.083 µg/mL (≈ 0.24 µM)
OC(CNCc1ccncc1)(Cn1cncn1)c1ccc(Cl)cc1Cl (stereo unspecified) | > 30 µg/mL | 0.036 µg/mL (≈ 0.0952 µM)
OC(CNCC1CCNCC1)(Cn1cncn1)c1ccc(Cl)cc1Cl (stereo unspecified) | > 30 µg/mL | 0.12 µg/mL (≈ 0.312 µM)
